Test results: ChEMBL document CHEMBL1132198, “Hypoglycemic prodrugs of 4-(2,2-dimethyl-1-oxopropyl)benzoic acid” (J Med Chem, 1999)

Key:
[1] = AUC was measured from the graph plotted against blood plasma concentration and time at the dose of 150 uMol/kg,; format: ADME
[2] = AUC was measured from the graph plotted against blood plasma concentration and time at the dose of 300 uMol/kg,; format: ADME
[3] = system: Rattus norvegicus; assay: In vivo percentage efficacy, measured as ability to decrease blood glucose percentage after 11.25 days.; format: functional; design: concentration or dose not given beside the values
Method in brief: (§1)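 Rats (250-300 g) on high-fat purified diet, made diabetic by 40 mg/kg streptozotocin iv (tail vein) 3 days into diet. Selected by glucose criteria, including an oral glucose load (1.35 g/kg dextrose) after an 18 h fast. Dosed orally once daily at 70 µmol/kg in CMC for 11 days. Blood glucose taken 6 h post-dose (food removed). % efficacy: 100% = normalization to 60 mg/dL.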

[4] = system: Rattus norvegicus; assay: In vivo percentage efficacy, measured as ability to decrease blood glucose percentage after 8.25 days in rats; format: functional; design: concentration or dose not given beside the values; method in brief: as §1
[5] = system: Rattus norvegicus; assay: Ketone levels were determined in an acute in vivo study for inhibition of gluconeogenesis in normal male Sprague-Dawley rats; format: functional; design: concentration or dose not given beside the values
Method in brief: (§2)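 Normal male Sprague-Dawley rats (200-300 g) fasted 18 h; five per group given compound by oral gavage at 100 µmol/kg in carboxymethylcellulose vehicle or vehicle alone. At 3 h, cardiac-puncture blood under brief CO₂ anesthesia; serum β-hydroxybutyrate (ketones) and glucose expressed as % of control; Student's t-test.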

[6] = system: Rattus norvegicus; assay: Glucose levels were determined in an acute in vivo study for inhibition of gluconeogenesis in normal male Sprague-Dawley rats; format: functional; design: concentration or dose not given beside the values; method in brief: as §2
[7] = AUC was measured from the graph plotted against blood plasma concentration and time at the dose of 700 uMol/kg,; format: ADME
[8] = system: Rattus norvegicus; assay: In vivo percentage efficacy, measured as ability to decrease blood glucose percentage after 8.25 days; format: functional; design: concentration or dose not given beside the values; method in brief: as §1
[9] = system: Rattus norvegicus; assay: Testes weight (treated)/body weight(treated)]/[testes weight(control)/body weight(control)] x 100 at a dose of 700 umol/kg/day; format: functional
[10] = AUC was measured from the graph plotted against blood plasma concentration and time at the dose of 150 uMol/kg
[11] = system: Rattus norvegicus; assay: In vivo percentage efficacy was measured as ability to decrease blood glucose percentage after 11.25 days in rats; format: functional; method in brief: as §1
[12] = system: Rattus norvegicus; assay: Testes weight (treated)/body weight(treated)]/[testes weight(control)/body weight(control)] x 100 at a dose of 350 umol/kg/day; format: functional
[13] = AUC was measured from the graph plotted against blood plasma concentration and time at the dose of 300 uMol/kg; format: ADME, cell-free
[14] = system: Rattus norvegicus; assay: Testes weight (treated)/body weight(treated)]/[testes weight(control)/body weight(control)] x 100 at a dose of 700 uM/kg/day; format: functional

Compound | AUC [2] | Efficacy [3] | Efficacy [4] | Serum ketone level, % of control [5] | Control [6] | other results
CC(C)(C)C(=O)c1ccc(C(=O)O/C(=N\OCC(=O)O)c2ccc(C(=O)C(C)(C)C)cc2)cc1 | 2030 µg·h/mL | <102% | <90% | <19% | <63% | AUC [1]: 1000 µg·h/mL
CC(C)O/N=C(\OC(=O)c1ccc(C(=O)C(C)(C)C)cc1)c1ccc(C(=O)C(C)(C)C)cc1 | 155 µg·h/mL | <98% | <80% | <41% | 94% | AUC [1]: 94 µg·h/mL
Cc1ccc(C2(C(C)(C)C)OCCO2)cc1 | – | <64% | – | <12% | <58% | AUC [7]: 3560 µg·h/mL; Efficacy [8]: <52%; Control [9]: <52%; AUC [10]: 1510 µg·h/mL
CC(C)(C)C(=O)c1ccc(C(N)=O)cc1 | – | – | – | – | – | Control [9]: <48%
CC(C)(C)[C@@H](O)c1ccc(C(=O)O)cc1 | – | – | <64% | <23% | <42% | Efficacy [11]: <63%; Control [12]: <59%
CC(C)(C)C(O)c1ccc(C(=O)O)cc1 (centres undefined) | – | – | – | – | <50% | Control [12]: <74%
CC(C)(C)C(=O)c1ccc(C2=N[C@@H](Cc3ccccc3)C(=O)O2)cc1 | 413 µg·h/mL | – | – | <21% | <90% | –
CC(C)(C)C(=O)c1ccc(C(=O)O/C(=N\OCCO)c2ccc(C(=O)C(C)(C)C)cc2)cc1 | 565 µg·h/mL | <92% | <92% | <15% | 98% | AUC [1]: 122 µg·h/mL
CC(C)(C)C(=O)c1ccc(C(=O)O)cc1 | – | – | – | – | – | Control [9]: <47%
CC(C)(C)C(=O)c1ccc(C2=NCCO2)cc1 | 886 µg·h/mL | – | – | <20% | <74% | –
CC(C)(C)C(=O)c1ccc(C(=O)N(CC(=O)O)C(=O)c2ccc(C(=O)C(C)(C)C)cc2)cc1 | 1080 µg·h/mL | <47% | – | <6% | <56% | Efficacy [8]: <53%
CC(C)(C)C(=O)c1ccc(C(=O)N(C(=O)c2ccc(C(=O)C(C)(C)C)cc2)C(=O)c2cccnc2)cc1 | – | <74% | – | <46% | 95% | AUC [13]: 64 µg·h/mL; Efficacy [8]: <73%; Control [12]: 95%
CC1(C)COC(c2ccc(C(=O)O)cc2)(C(C)(C)C)OC1 | 263 µg·h/mL | – | – | <18% | 105% | –
CC(C)(C)C(=O)c1ccc(C(=O)N[C@@H](Cc2ccccc2)C(=O)O)cc1 | 964 µg·h/mL | – | – | <4% | – | AUC [7]: 2930 µg·h/mL
CC(C)(C)[C@H](O)c1ccc(C(=O)O)cc1 | – | – | – | <80% | 94% | Control [12]: <62%
CC(C)(C)C(=O)c1ccc(C(=O)NC(=O)c2ccc(F)cc2)cc1 | 588 µg·h/mL | <54% | – | <13% | <65% | AUC [7]: 2570 µg·h/mL; Efficacy [8]: <57%; Control [9]: <63%
CO/N=C(\OC(=O)c1ccc(C(=O)C(C)(C)C)cc1)c1ccc(C(=O)C(C)(C)C)cc1 | 85 µg·h/mL | <59% | <64% | <30% | 98% | AUC [7]: 325 µg·h/mL; Control [14]: 96%
C=CCOC(c1ccc(C(=O)O)cc1)C(C)(C)C (centres undefined) | – | – | – | <29% | 107% | AUC [13]: 941 µg·h/mL
CC(C)(C)C(=O)c1ccc(C(=O)O/C(=N\OCCCC(=O)O)c2ccc(C(=O)C(C)(C)C)cc2)cc1 | 1630 µg·h/mL | – | – | <15% | <70% | –
CC(C)(C)O/N=C(\OC(=O)c1ccc(C(=O)C(C)(C)C)cc1)c1ccc(C(=O)C(C)(C)C)cc1 | 55 µg·h/mL | <98% | <80% | <50% | <70% | Control [14]: 102%
COCCO/N=C(\OC(=O)c1ccc(C(=O)C(C)(C)C)cc1)c1ccc(C(=O)C(C)(C)C)cc1 | 1850 µg·h/mL | <108% | <109% | <19% | <49% | –
COC(c1ccc(C(=O)O)cc1)C(C)(C)C (centres undefined) | 1020 µg·h/mL | <59% | – | <17% | <81% | Efficacy [8]: <23%
CC(C)(C)C1(c2ccc(C(=O)O)cc2)OCCCO1 | 1400 µg·h/mL | <65% | – | <15% | 111% | Efficacy [8]: <41%
C=CCO/N=C(\OC(=O)c1ccc(C(=O)C(C)(C)C)cc1)c1ccc(C(=O)C(C)(C)C)cc1 | 158 µg·h/mL | <85% | <53% | <43% | 105% | –
CC(C)(C)C(=O)c1ccc(C(=O)NC(=O)c2ccc(C(=O)C(C)(C)C)cc2)cc1 | 122 µg·h/mL | – | – | <21% | 92% | AUC [7]: 2670 µg·h/mL; Control [9]: 101%
CO/N=C(\OC(=O)c1ccc([C@@H](O)C(C)(C)C)cc1)c1ccc([C@H](O)C(C)(C)C)cc1 (relative stereo) | 2370 µg·h/mL | – | – | <17% | <61% | –
